Data as given in ChEMBL document CHEMBL1122702, “Radiohalogen-labeled imaging agents. 3. Compounds for measurement of brain blood flow by emission tomography” (J Med Chem, 1984).

Key:
Format in all cases: ADME, organism-based
[1] = species: Rattus norvegicus; test: The distribution of the 131 I-labeled compound at 30 min was evaluated in rat liver as Percent of injected dose per gram in the organ; settings: in vivo, 0.5 h
Method in brief: (§1)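 Male Sprague-Dawley rats (200–300 g, free access to food and water), lightly ether-anesthetized and restrained, received a 0.2 mL saline tail-vein bolus of 10–20 μCi 131I-labeled compound. They were decapitated at the stated time, and organs were excised, weighed and gamma-counted. Percent injected dose was determined against a calibrated external standard made by serial dilution of the injectate. n = 1–4 rats.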

[2] = species: Rattus norvegicus; test: Ratio of distribution of the [131I]-labeled compound at 30 min in rat kidney over uptake in blood; settings: other tissue, 0.5 h
Method in brief: (§2)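 Male Sprague-Dawley rats (200–300 g, fed ad libitum), ether-anesthetized, got a tail-vein bolus of 0.2 mL saline containing 10–20 μCi 131I compound and were decapitated at the stated time. Organs were weighed and gamma-counted against a serially diluted external standard. Organ/blood ratio was calculated from % dose per gram of organ. Animal numbers per time point were 1–4.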

[3] = species: Rattus norvegicus; test: The distribution of the 131 I-labeled compound at 5 min was evaluated in rat heart as Percent of injected dose per gram in the organ; settings: in vivo; method in brief: as §1
[4] = species: Rattus norvegicus; test: Ratio of distribution of the [131I]-labeled compound at 5 min in rat heart over uptake in blood; settings: other tissue; method in brief: as §2
[5] = species: Rattus norvegicus; test: Ratio of distribution of the [131I]-labeled compound at 30 min in rat liver over uptake in blood; settings: other tissue, 0.5 h; method in brief: as §2
[6] = species: Rattus norvegicus; test: Ratio of distribution of the [131I]-labeled compound at 30 min in rat brain over uptake in blood; settings: 0.5 h; method in brief: as §2
[7] = species: Rattus norvegicus; test: Ratio of distribution of the [131I]-labeled compound at 30 min in rat heart over uptake in blood; settings: other tissue, 0.5 h; method in brief: as §2
[8] = species: Rattus norvegicus; test: The distribution of the 131 I-labeled compound at 30 min was evaluated in rat kidney as Percent of injected dose in the total organ; settings: in vivo, 0.5 h; method in brief: as §1
[9] = species: Rattus norvegicus; test: The distribution of the 131 I-labeled compound at 30 min was evaluated in rat heart as Percent of injected dose per gram in the organ; settings: in vivo, 0.5 h; method in brief: as §1
[10] = species: Rattus norvegicus; test: Ratio of distribution of the [131I]-labeled compound at 5 min in rat liver over uptake in blood; settings: other tissue; method in brief: as §2
[11] = species: Rattus norvegicus; test: The distribution of the 131 I-labeled compound at 30 min was evaluated in rat blood as Percent of injected dose per gram in the organ; settings: in vivo, 0.5 h; method in brief: as §1
[12] = species: Rattus norvegicus; test: The distribution of the 131 I-labeled compound at 30 min was evaluated in rat kidney as Percent of injected dose per gram in the organ; settings: in vivo, 0.5 h; method in brief: as §1
[13] = species: Rattus norvegicus; test: The distribution of the 131 I-labeled compound at 5 min was evaluated in rat heart as Percent of injected dose in the total organ; settings: in vivo; method in brief: as §1
[14] = species: Rattus norvegicus; test: The distribution of the 131 I-labeled compound at 5 min was evaluated in rat kidney as Percent of injected dose in the total organ; settings: in vivo; method in brief: as §1
[15] = species: Rattus norvegicus; test: The distribution of the 131 I-labeled compound at 5 min was evaluated in rat kidney as Percent of injected dose per gram in the organ; settings: in vivo; method in brief: as §1
[16] = species: Rattus norvegicus; test: The distribution of the 131 I-labeled compound at 5 min was evaluated in rat lung as Percent of injected dose per gram in the organ; settings: in vivo; method in brief: as §1
[17] = species: Rattus norvegicus; test: The distribution of the 131 I-labeled compound at 30 min was evaluated in rat brain as Percent of injected dose in the total organ; settings: in vivo, 0.5 h; method in brief: as §1
[18] = species: Rattus norvegicus; test: The distribution of the 131 I-labeled compound at 5 min was evaluated in rat brain as Percent of injected dose per gram in the organ; settings: in vivo; method in brief: as §1
[19] = species: Rattus norvegicus; test: Ratio of distribution of the [131I]-labeled compound at 5 min in rat brain over uptake in blood; method in brief: as §2
[20] = species: Rattus norvegicus; test: Ratio of distribution of the [131I]-labeled compound at 5 min in rat kidney over uptake in blood; settings: other tissue; method in brief: as §2
[21] = species: Rattus norvegicus; test: The distribution of the 131 I-labeled compound at 5 min was evaluated in rat brain as Percent of injected dose in the total organ; settings: in vivo; method in brief: as §1
[22] = species: Rattus norvegicus; test: The distribution of the 131 I-labeled compound at 5 min was evaluated in rat liver as Percent of injected dose per gram in the organ; settings: in vivo; method in brief: as §1
[23] = species: Rattus norvegicus; test: The distribution of the 131 I-labeled compound at 30 min was evaluated in rat heart as Percent of injected dose in the total organ; settings: in vivo, 0.5 h; method in brief: as §1
[24] = species: Rattus norvegicus; test: The distribution of the 131 I-labeled compound at 30 min was evaluated in rat lung as Percent of injected dose per gram in the organ; settings: in vivo, 0.5 h; method in brief: as §1
[25] = species: Rattus norvegicus; test: Ratio of distribution of the [131I]-labeled compound at 5 min in rat lung over uptake in blood; settings: other tissue; method in brief: as §2
[26] = species: Rattus norvegicus; test: The distribution of the 131 I-labeled compound at 30 min was evaluated in rat liver as Percent of injected dose in the total organ; settings: in vivo, 0.5 h; method in brief: as §1
[27] = species: Rattus norvegicus; test: Ratio of distribution of the [131I]-labeled compound at 30 min in rat lung over uptake in blood; settings: other tissue, 0.5 h; method in brief: as §2
[28] = species: Rattus norvegicus; test: The distribution of the 131 I-labeled compound at 5 min was evaluated in rat liver as Percent of injected dose in the total organ; settings: in vivo; method in brief: as §1
[29] = species: Rattus norvegicus; test: The distribution of the 131 I-labeled compound at 5 min was evaluated in rat blood as Percent of injected dose per gram in the organ; settings: in vivo; method in brief: as §1
[30] = species: Rattus norvegicus; test: The distribution of the 131 I-labeled compound at 30 min was evaluated in rat brain as Percent of injected dose per gram in the organ; settings: in vivo, 0.5 h; method in brief: as §1

| SMILES | Dose [1] | Ratio [2] | Dose [3] | Ratio [4] | Ratio [5] | Ratio [6] | Ratio [7] | Dose [8] | Dose [9] | Ratio [10] | Dose [11] | Dose [12] | Dose [13] | Dose [14] | Dose [15] | Dose [16] | Dose [17] | Dose [18] | Ratio [19] | Ratio [20] | further results |
| --- | --- | --- | --- | --- | --- | --- | --- | --- | --- | --- | --- | --- | --- | --- | --- | --- | --- | --- | --- | --- | --- |
| COc1cc(CC(C)N(C)Cc2ccccc2)c(OC)cc1I (stereo not given) | 0.62% | 5.8 | 1.1% | 9.2 | 6.9 | 0.09 | 2.1 | 1.3% | 0.19% | 6.7 | 0.09% | 0.52% | 1.2% | 1.8% | 0.63% | 0.75% | 0.1% | 0.15% | 1.3 | 5.3 | Dose [21]: 0.29%; Dose [22]: 0.8%; Dose [23]: 0.21%; Dose [24]: 0.7%; Ratio [25]: 6.3; Dose [26]: 7.6%; Ratio [27]: 7.8; Dose [28]: 12%; Dose [29]: 0.12%; Dose [30]: 0.05% |
| COc1cc(CC(C)N)c(OC)cc1I (stereo not given) | 0.8% | 18 | 0.86% | 12 | 13 | 6.7 | 14 | 2.8% | 0.29% | 12 | 0.06% | 1.1% | 0.92% | 3.2% | 1.2% | 3.3% | 0.76% | 0.34% | 4.7 | 17 | Dose [21]: 0.64%; Dose [22]: 0.83%; Dose [23]: 0.32%; Dose [24]: 2.8%; Ratio [25]: 47; Dose [26]: 10%; Ratio [27]: 46; Dose [28]: 5.6%; Dose [29]: 0.07%; Dose [30]: 0.4% |
